BindingDB's records for doi:10.1016/j.bmcl.2018.04.005 (Shanghai Institute of Materia Medica, 2018)

Biological target: T1, Sortase family protein (Staphylococcus aureus, UniProt Q9S446)
T1 sequence (Q9S446 whole entry): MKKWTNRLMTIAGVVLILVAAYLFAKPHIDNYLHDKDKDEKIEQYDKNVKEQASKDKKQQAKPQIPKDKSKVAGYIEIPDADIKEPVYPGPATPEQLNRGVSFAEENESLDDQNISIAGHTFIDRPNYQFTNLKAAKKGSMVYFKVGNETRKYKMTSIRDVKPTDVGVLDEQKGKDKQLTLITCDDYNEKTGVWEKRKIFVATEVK
Assay: Inhibition of Staphylococcus aureus SrtA deltaN24 mutant assessed as decrease in transpeptidation of IsdA (64 to 323 residues) incubated for 1.25 hrs in presence of NH2-Gly3 nucleophile by SDS-PAGE method
Summary of the method: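 Recombinant, affinity-purified IsdA64-323 (a natural SrtA substrate from S. aureus) is incubated with purified SrtAΔN24 and NH2-Gly3 nucleophile, with or without test compound. Cleavage at the sorting signal gives the transpeptidation product, which is resolved by SDS-PAGE. Inhibition is judged from partial or complete blockade of product formation. Used as a counter-screen against FRET false positives.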

Compound	IC50 [µM]
CC(C)=CC[C@H](O)c1cc(O)c2c(c1O)C(=O)C=CC2=O	5
CC(C)C=CC(=O)c1cc(O)c2c(O)ccc(O)c2c1O [5,8-Dihydroxy-2-(1-hydroxy-4-methyl-pent-3-enyl)-[1,4]naphthoquinone]	5
